# RGS4 inh: human RGS4 inhibition. P49798. HEK293 M3R/RGS4 inducible, Fluo-4 calcium flux; active compounds read high; triggered by carbachol at its EC20. B-score at 10 µM. 0.45% of 310,000 active. AID 463165;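 active = B-score, a plate-corrected calcium signal, over three deviations above library mean, with baseline fluorescence within five deviations of library mean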;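 note: RGS4 expression induced by doxycycline in cells with stable M3 receptor; B-score is computed from the integrated fluorescence ratio over baseline after carbachol; higher B-score means a larger calcium signal and so more RGS4 inhibition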
# Target sequence (P49798 whole entry, looked up): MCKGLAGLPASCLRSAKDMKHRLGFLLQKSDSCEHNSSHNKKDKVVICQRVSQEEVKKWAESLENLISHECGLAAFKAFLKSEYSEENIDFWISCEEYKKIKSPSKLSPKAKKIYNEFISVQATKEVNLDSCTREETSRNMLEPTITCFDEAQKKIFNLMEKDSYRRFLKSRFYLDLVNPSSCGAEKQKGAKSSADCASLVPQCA
# MrgX1 PAM: allosterically activates human MrgX1 receptor signaling. Q96LB2. MrgX1-HEK293, Fluo-4 calcium flux, FDSS; active compounds read high. B-score at 10 µM. 0.63% of 310,000 active. AID 588675;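 active = plate-corrected calcium response at least 3 library SD above typical, normal starting fluorescence, not activating the receptor alone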;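 note: compound read alongside a low EC10 to EC30 dose of BAM8-22 agonist; peak minus trough fluorescence over baseline measured at the second addition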
# RGS4 act: RGS4 potentiation or activation. HEK293 M3R/inducible RGS4, carbachol calcium flux Fluo4; active compounds read low. B-score at 10 µM. 0.92% of 310,000 active. AID 463111;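 active = B-score of the integrated calcium signal more than 4 SD below the library mean, with starting fluorescence not abnormally high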;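 note: negative B-score means reduced calcium response which marks RGS4 activation or potentiation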
#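 test system = HEK293 cells with stable M3R and inducible RGS4 | schedule = recording 10 s baseline at 1 Hz, 100 s post-agonist | technique = Fluo4-AM (2 µM) calcium-flux fluorescence, kinetic read | measure = Agonist-evoked peak-minus-minimum fluorescence over baseline, integrated ratio, B score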
# MrgX1 antag: human MrgX1 receptor antagonism, primary screen. 1.3% of 310,000 active. B-score at 10 µM. Q96LB2. MRGX1-HEK293 calcium flux, Fluo-4, BAM8-22 antagonism; active compounds read low;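 active = calcium-response B-score plate-corrected more than 3 library SD below zero, starting fluorescence within 5 deviations, no agonist response on first addition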;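 note: peak minus trough fluorescence over baseline after final BAM8-22 challenge near maximal dose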
# MrgX1 agonist: agonists of human MrgX1 receptor; Q96LB2; MrgX1-HEK293 cells, Fluo-4 calcium fluorescence, agonist mode; active compounds read high; B-score at 10 µM; 0.44% of 310,000 active;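 active = calcium response B-score plate-corrected fluorescence ratio at least 3 library SD, with starting fluorescence B-score inside 5 SD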
#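 Assay system: MrgX1-expressing HEK293 cells / Amount: fifteen thousand cells per well / Doses: test compound in the initial addition of three / Timing: cells plated overnight, dye loaded 0.5 h 37 °C, 0.5 h room temperature / Technique: kinetic calcium dye fluorescence, Fluo-4 NW / Control set: positive and negative controls per plate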
# * = called active by the depositor; i = inactive; . = no result shown. Shown are actives, neighbours in structure and some others; about 3.5% of the full set was active somewhere.
SMILES,RGS4 inh,MrgX1 PAM,RGS4 act,MrgX1 antag,MrgX1 agonist
Cc1ccc(Cl)cc1NC(=O)C(=O)N1CCCCC1,i,i,i,i,i
CC(C)NC(=O)c1cnc(Sc2ncc(C(F)(F)F)cc2Cl)n1C,i,i,-7.6*,i,i
CCC1CCCCN1S(=O)(=O)c1ccc(C(=O)Nc2nnc(C3CC3)o2)cc1 (stereo unspecified),i,i,i,i,i
COc1ccccc1N1CCN(S(=O)(=O)CCNC(=O)Cc2ccc(F)cc2)CC1,i,i,i,i,i
CCN(CC)S(=O)(=O)c1ccc(-c2nnc(SCC(=O)Nc3cc(OC)cc(OC)c3)o2)cc1,i,i,i,-4.6*,i
Cc1nn2c(-c3cccnc3)ccnc2c1-c1ccccc1,i,i,i,i,i
N=c1oc2c3c4c(cc2cc1C(=O)Nc1ccccc1)CCCN4CCC3,i,i,-9.3*,i,i
CCC1CCCCN1CCCNC(=O)c1cn(CC)c2ccc(S(=O)(=O)N3CCc4ccccc4C3)cc2c1=O (stereo unspecified),i,i,-9*,i,i
CN(CCO)c1nc(N)c2c(N)nc3c(c2c1C#N)CC(=O)N3Cc1cccs1,i,i,i,i,i
CC(=O)N1CCc2cc(S(=O)(=O)CCC(=O)NCc3ccc(F)cc3)ccc21,i,i,i,i,i
CC[N+]1=C(C)C(C)(C)c2cc(C)ccc21,i,i,i,-4.8*,i
COc1ccc(Nc2nc(-c3cccs3)nc3ccccc23)cc1S(=O)(=O)N1CCOCC1,i,i,-7.3*,i,i
COc1ccc(S(=O)(=O)N2CCC(C(=O)N[C@H](C(=O)N3CCCCCC3)C(C)C)CC2)cc1,i,i,i,i,i
O=C(NCc1cc([N+](=O)[O-])ccc1O)c1cc(-c2ccncc2)nc2ccccc12,i,i,-9.1*,i,i
CC(/C=N/n1c(-c2ccco2)n[nH]c1=S)=C\c1ccco1,i,i,i,-5.9*,i
Clc1ccc2c(c1)C(N1CCNCC1)Cc1ccccc1S2 (stereo unspecified),i,i,-7.8*,i,i
CC1=C(C)CS(=O)N(S(=O)(=O)c2ccc(Cl)cc2)C1 (stereo unspecified),i,i,i,i,52*
CCCCn1c(N)c(N(CCC(C)C)C(=O)c2ccc3c(c2)OCO3)c(=O)[nH]c1=O,i,i,i,-5.7*,i
O=C(CCCCCCCCC(=O)N/N=C/c1ccco1)N/N=C/c1ccco1,i,i,i,-5.7*,i
